Source: PubChem BioAssay
PAFAH2 FP inh: PAFAH2 enzyme inhibitors, primary screen, biochemical, fluorescence polarization, human; Platelet-activating factor acetylhydrolase 2, cytoplasmic (Homo sapiens), Q99487; recombinant PAFAH2, FP-rhodamine activity probe; inhibition, % at 3.39 µM; actives 0.99% (n = 340,000); AID 492956, 2010;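 active = inhibition above the mean over all tested compounds plus 3 SD, cut at about 30% in these data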;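 note: inhibitors block probe labeling of enzyme so polarization drops; 0% = enzyme with DMSO and 100% = wells lacking PAFAH2 protein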
Apaf-1 inh: inhibitors of human Apaf-1 apoptosome, primary screen, biochemical, DEVD-Rh110 fluorescence, uHTS. reconstituted apoptosome caspase-3 activity. actives 0.71% (n = 330,000). Apoptotic protease-activating factor 1 (Homo sapiens), O14727. AID 489030, 2010. inhibition, % at 20 µM; active = inhibition of at least 40% at 20 µM;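 note: plate controls were DMSO wells for no effect and DEVD-CHO caspase inhibitor wells for full effect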
Target sequence (O14727 whole entry, looked up): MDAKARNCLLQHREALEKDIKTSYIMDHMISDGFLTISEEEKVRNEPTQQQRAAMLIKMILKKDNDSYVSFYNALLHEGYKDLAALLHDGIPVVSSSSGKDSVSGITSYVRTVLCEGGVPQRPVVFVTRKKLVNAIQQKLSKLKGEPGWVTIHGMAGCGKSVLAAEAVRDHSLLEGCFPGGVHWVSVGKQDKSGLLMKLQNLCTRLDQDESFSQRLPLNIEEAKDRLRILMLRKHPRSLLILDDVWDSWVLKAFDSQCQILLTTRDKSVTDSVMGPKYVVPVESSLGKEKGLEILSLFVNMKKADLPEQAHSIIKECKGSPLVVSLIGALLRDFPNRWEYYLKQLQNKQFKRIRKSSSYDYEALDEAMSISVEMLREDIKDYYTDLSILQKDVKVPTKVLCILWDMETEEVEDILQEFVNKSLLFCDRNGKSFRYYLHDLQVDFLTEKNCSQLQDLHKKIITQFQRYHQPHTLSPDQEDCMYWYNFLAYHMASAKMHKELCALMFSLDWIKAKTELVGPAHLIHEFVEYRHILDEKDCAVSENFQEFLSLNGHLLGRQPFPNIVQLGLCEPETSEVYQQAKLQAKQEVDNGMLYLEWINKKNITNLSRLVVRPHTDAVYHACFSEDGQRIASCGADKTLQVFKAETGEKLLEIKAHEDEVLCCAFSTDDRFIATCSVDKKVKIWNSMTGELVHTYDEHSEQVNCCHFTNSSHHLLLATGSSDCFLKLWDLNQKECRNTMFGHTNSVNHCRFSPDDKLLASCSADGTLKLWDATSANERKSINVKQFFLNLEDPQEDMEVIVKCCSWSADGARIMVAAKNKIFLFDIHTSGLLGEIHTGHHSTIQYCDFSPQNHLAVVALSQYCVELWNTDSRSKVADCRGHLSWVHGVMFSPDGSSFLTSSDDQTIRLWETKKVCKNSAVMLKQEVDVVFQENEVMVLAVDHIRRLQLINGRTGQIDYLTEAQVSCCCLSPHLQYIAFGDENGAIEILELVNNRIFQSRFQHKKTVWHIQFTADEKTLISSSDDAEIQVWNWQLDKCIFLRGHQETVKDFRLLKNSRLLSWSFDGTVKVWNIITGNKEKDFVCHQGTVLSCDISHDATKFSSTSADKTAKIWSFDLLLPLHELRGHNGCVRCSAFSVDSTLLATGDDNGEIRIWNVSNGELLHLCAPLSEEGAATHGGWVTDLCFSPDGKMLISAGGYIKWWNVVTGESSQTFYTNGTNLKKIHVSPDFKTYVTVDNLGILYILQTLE
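System – cell-free apoptosome with Apaf-1, procaspase-3 and caspase-9 · Buffer or medium – pH 7.5 Hepes buffer with CHAPS, BSA, DTT · Also added – cytochrome c with DEVD-Rh110 · Times – 30 min compound preincubation, 50 min activation, room temperature · Technique – Rh110 fluorescence intensity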
pPAFAH FP inh: pPAFAH enzyme inhibitors, primary screen, biochemical, fluorescence polarization, human; Platelet-activating factor acetylhydrolase (Homo sapiens), Q13093; recombinant pPAFAH, FP-rhodamine probe fluorescence polarization; inhibition, % at 3.39 µM; actives 1.5% (n = 330,000);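 active = inhibition above the mean inhibition across the screen plus 3 SD, cut at about 25% in these data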;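 note: inhibitors block binding of the rhodamine activity-based probe so polarization drops; 0% = enzyme with DMSO and 100% = wells lacking pPAFAH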
PAFAH1B3 FP inh: PAFAH1B3 enzyme inhibitors, primary screen, biochemical, fluorescence polarization, human | recombinant PAFAH1B3, FP-rhodamine probe | inhibition, % at 3.39 µM | actives 0.28% (n = 340,000);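 active = inhibition above the screen-wide average of all tested compounds plus 3 SD, cut at about 25% in these data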;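 note: 0% = enzyme with DMSO only and 100% = wells lacking PAFAH1B3 protein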
PAFAH1B2 FP inh: PAFAH1B2 enzyme inhibitors, primary screen, biochemical, fluorescence polarization, human; inhibition, % at 3.39 µM; recombinant PAFAH1B2, FP-rhodamine activity probe; Platelet-activating factor acetylhydrolase IB subunit alpha2 (Homo sapiens), P68402; actives 1.2% (n = 340,000);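 active = inhibition above the mean of all tested compounds plus 3 SD, cut at about 24% in these data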;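 note: 0% = enzyme with DMSO and 100% = wells lacking PAFAH1B2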
PAFAH2 confirm: PAFAH2 enzyme inhibitors, confirmation, biochemical, fluorescence polarization, human; inhibition, % at 3.39 µM; actives 65% (n = 2,300); recombinant PAFAH2, FP-rhodamine activity probe; AID 493030, 2011; shares compounds with PAFAH2 FP inh;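 active = mean inhibition over three repeats above a set limit taken from the earlier primary screen, cut at about 30% in these data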;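 note: inhibitor blocks binding of rhodamine activity probe so polarization falls; 0% = enzyme with DMSO and 100% = wells lacking PAFAH2 protein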
Numbers without * were called inactive; . = no result shown. Hits are enriched below; roughly 3.1% of the tested compounds scored in any of these assays.

SMILES | PAFAH2 FP inh | Apaf-1 inh | pPAFAH FP inh | PAFAH1B3 FP inh | PAFAH1B2 FP inh | PAFAH2 confirm
CC(=O)OCC1=C(C(=O)O)N2C(=O)[C@@H](NC(=O)Cc3ccccc3)[C@H]2SC1 | 17.6 | . | . | 13.1 | 4.6 | .
CC(=O)Oc1ccc2c(=O)oc(-c3ccccc3)nc2c1 | 40.8* | 13.1 | 0.9 | 8.6 | -1.6 | 40.4*
O=C(OCc1nnc(-c2ccccc2Br)o1)c1ccco1 | 53.0* | -1.0 | 12.6 | -3.8 | 8.6 | 49.6*
CCOc1ccc(N(CC(=O)NCc2ccccc2C)S(C)(=O)=O)cc1 | -0.1 | 7.4 | -3.6 | 2.3 | 2.5 | .
Cc1ccc(C(=O)Nc2ccc(N3CCN(C(=O)c4cccs4)CC3)cc2)c(Cl)c1 | 10.4 | 12.1 | 11.8 | -2.1 | 6.1 | .
COC(=O)C(C)Sc1nc2ccsc2c(=O)n1Cc1ccccc1 (stereo not drawn) | 34.5* | 8.6 | 1.6 | 0.4 | 2.1 | 23.5
Cc1cccc(NC(=O)CN2C(=O)N/C(=C/c3ccc(C)o3)C2=O)c1 | -1.1 | . | 10.0 | 6.0 | 2.2 | .
Cc1ccc(NC(=O)c2ccc(N3CCOCC3)c([N+](=O)[O-])c2)cc1S(=O)(=O)N1CCOCC1 | -3.9 | 19.4 | -0.8 | 2.0 | 1.1 | .
COc1cccc(C(=O)OCC(=O)NCCc2ccccc2)c1OC | 57.7* | -5.1 | 15.2 | 9.5 | -1.0 | 44.0*
CC(=O)OCC1=C(C(=O)O)N2C(=O)[C@@H](NC(=O)Cc3cccs3)[C@H]2SC1 | 39.1* | 5.4 | 15.7 | 5.3 | 5.2 | 23.7
CN(C)S(=O)(=O)c1cccc(NC(=O)COC(=O)c2cccn2C)c1 | 36.3* | -8.5 | 5.8 | -1.4 | 4.9 | 21.5
Cc1cc(C)c(C(=O)OCC(=O)Nc2cccc(S(=O)(=O)N3CCCCC3)c2)c(C)c1 | -19.3 | 12.0 | -6.7 | -10.8 | -8.8 | .
O=C(O)CCc1ccc(-c2cccs2)n1Cc1ccco1 | 2.7 | -2.0 | 19.1 | 5.6 | 8.4 | .
COc1ccc(-c2csc(/C(C#N)=C\c3ccc(O)c([N+](=O)[O-])c3)n2)cc1OC | 7.7 | 18.3 | 12.0 | 6.4 | 2.5 | .
CCN(CC)S(=O)(=O)c1ccc(O)c(C(=O)OCC(=O)NC23CC4CC(CC(C4)C2)C3)c1 | 77.4* | 11.1 | 5.0 | 1.6 | 14.1 | 68.1*
S=C(NCCCN1CCOCC1)Nc1ccc(N2CCOCC2)cc1 | 42.4* | -11.3 | 6.2 | 11.5 | 9.6 | 3.9
CCN(CC)S(=O)(=O)c1ccc2c(c1)nc(CCC(=O)OCC(=O)Nc1c(F)cccc1F)n2C | 49.2* | -9.8 | 9.4 | -5.4 | 9.4 | 45.6*
COc1cccc(/C=C/C(=O)OCC(=O)Nc2cccc(S(=O)(=O)N(C)C)c2)c1 | 68.9* | 4.8 | 6.3 | 10.5 | 2.5 | 60.2*
O=C(COC(=O)c1ccc(F)c(S(=O)(=O)N2CCOCC2)c1)Nc1ccc2c(c1)OCO2 | 78.1* | 6.7 | . | 3.9 | 1.7 | 65.3*
O=C(COC(=O)c1ccco1)Nc1cccc(S(=O)(=O)N2CCCCC2)c1 | 48.5* | 10.0 | -1.7 | -1.0 | 5.1 | 40.8*
CCCOc1cccc(-c2nc3ccccc3c(=O)o2)c1 | 63.8* | 26.0 | -16.3 | 5.4 | 2.4 | 58.6*
Cc1cc(=O)n2[nH]c(SCc3ccccc3Cl)nc2n1 | 40.4* | -0.7 | 20.8 | 6.3 | 4.5 | 27.7
CCCCNC(=O)COC(=O)c1ccc(SC)cc1OC | 45.9* | -3.7 | 11.7 | 6.7 | 4.5 | 22.7
COC(=O)c1c(NC(=O)/C=C/C(=O)O)sc(C)c1-c1ccc(C)cc1 | 7.1 | 16.2 | 14.8 | 5.4 | 4.7 | .
CC(=O)OCC1=C(C(=O)O)N2C(=O)C(NC(=O)c3ccc(COc4c(C)cccc4Cl)o3)C2SC1 (stereo not drawn) | 42.6* | 22.0 | 15.3 | -2.3 | -4.6 | 41.5*
SMILES | PAFAH2 FP inh | Apaf-1 inh | pPAFAH FP inh | PAFAH1B3 FP inh | PAFAH1B2 FP inh | PAFAH2 confirm
Cc1cc(C)c(NC(=O)C2CCCO2)c(C)c1NC(=O)C1CCCO1 (stereo not drawn) | -9.4 | 1.3 | 3.9 | 6.1 | -1.2 | .
Cc1cccc(C(=O)O/N=C(\N)CS(=O)(=O)c2ccccc2)c1 | 43.9* | 2.0 | 16.1 | 2.1 | 3.8 | 36.4*
CCOc1ccc(C(=O)OCC(=O)Nc2cccc(S(=O)(=O)N3CCCC3)c2)cc1 | 68.2* | 7.8 | 9.2 | -3.0 | -0.7 | 57.1*
CC1CCC(NC(=O)CC(NC(N)=O)c2ccccc2Cl)CC1 (stereo not drawn) | 2.7 | 7.4 | -1.7 | -4.2 | 8.7 | .
CC(=O)c1c2c3c(cccc3n(C)c1=O)C(=O)c1ccccc1-2 | . | 8.4 | 10.6 | . | . | .
CCCCOc1cccc(-c2cc(C(=O)NNC(=S)NCC)c3ccccc3n2)c1 | 7.9 | 4.2 | 20.7 | 4.0 | 5.1 | .
CC(=O)Nc1ccc(-c2nc3ccccc3c(=O)o2)cc1 | -5.4 | 8.2 | -6.2 | 5.4 | 0.1 | .
CCc1ccc(/C=C2\Oc3c(ccc(O)c3CN3CCN(CCO)CC3)C2=O)cc1 | 58.2* | -11.4 | 2.3 | -0.4 | -0.6 | 39.0*
O=C1C(=C(c2ccccc2)c2ccccc2)Nc2ccccc21 | 3.8 | 18.7 | 8.6 | -3.7 | -1.1 | .
Cn1cc(CCC(=O)NCCCc2ccccc2)c2ccccc21 | -7.5 | 7.9 | 7.7 | 14.7 | 10.9 | .
C#CCOc1coc(COC(=O)c2ccccc2)cc1=O | 50.1* | -10.0 | 0.1 | 8.1 | 4.3 | 29.9*
Cc1c(C)c2c(OCC(=O)Nc3cccnc3)cc3c(c2oc1=O)CCC(C)(C)O3 | 33.3* | 21.8 | 20.2 | 9.9 | 4.3 | 11.3
O=C1OC(c2ccc3c(c2)OCO3)N(C(=O)c2ccc(Cl)c(Cl)c2)c2ccccc21 (stereo not drawn) | 47.8* | 15.3 | -11.4 | 0.3 | 4.6 | 47.0*
c1ccc(C2[C@H]3CN(CC4CCCCC4)[C@H](c4ccccc4)C34CC2(c2cccnc2)C4)cc1 (stereo partly drawn) | 55.7* | 35.8 | 4.1 | 17.3 | 2.0 | -2.2
Nc1ccc(N=Nc2ccccc2)c2ccccc12 | 4.9 | 18.9 | 16.4 | 5.8 | 2.1 | .
O=C(Nc1nc2c(F)cccc2s1)c1ccco1 | 6.1 | -4.2 | 2.6 | 6.7 | 7.0 | .
O=C(COC(=O)c1n[nH]c2ccccc12)NC1CCCCC1 | 79.6* | -0.2 | -10.8 | 2.8 | -9.4 | 68.5*
CC1(OC(=O)C2CCCC2)C(=O)C=C2C=C3CCCCN3C=C2C1=O (stereo not drawn) | 9.0 | 36.1 | 22.9 | 4.9 | 4.9 | .
CC1=NN(c2ccc(Cl)c(C(=O)O)c2)C(=O)C1 | 8.0 | 7.6 | 10.8 | 5.4 | 0.8 | .
CCCn1nc(C(=O)Nc2ccc3c(c2)OCCO3)c2ccccc2c1=O | 5.6 | 12.5 | 0.1 | 6.5 | 1.5 | .
CCN(CC)S(=O)(=O)c1ccc(O)c(NC(=O)CN2CCc3ccccc3C2)c1 | 55.7* | 4.7 | 6.8 | -3.1 | -1.1 | 55.9*
